Values after ≈ are worked out from the molar mass of the structure shown. Active and inactive are the calls of the source. The rule behind the calls is not given here.
Tests used:
Format in all cases: functional
Staphylococcus aureus [1] = test: Antibacterial activity Staphylococcus aureus NCIM 2079 at 100 ug/disc by agar-well diffusion assay; conditions: for zone of inhibition at 100 µg/disc: read-out: DIZ
Procedure, shortened: (§1)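 Agar-well diffusion screen against standard strains. Zone of inhibition is the read-out. Chloramphenicol, nystatin and ravuconazole were run as positive controls.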

Escherichia coli [2] = test: Antibacterial activity Escherichia coli NCIM 2109 at 100 ug/disc by agar-well diffusion assay; conditions: for zone of inhibition at 100 µg/disc: read-out: DIZ; procedure, shortened: as §1
Bacillus subtilis [3] = test: Antibacterial activity Bacillus subtilis NCIM 2250 at 100 ug/disc by agar-well diffusion assay; conditions: for zone of inhibition at 100 µg/disc: read-out: DIZ; procedure, shortened: as §1
Pseudomonas aeruginosa [4] = test: Antibacterial activity Pseudomonas aeruginosa NCIM 2036 at 100 ug/disc by agar-well diffusion assay; conditions: for zone of inhibition at 100 µg/disc: read-out: DIZ; procedure, shortened: as §1
Aspergillus niger [5] = test: Antifungal activity Aspergillus niger NCIM 545 at 100 ug/disc by agar-well diffusion assay; conditions: for zone of inhibition at 100 µg/disc: read-out: DIZ; procedure, shortened: as §1
Candida albicans [6] = test: Antifungal activity Candida albicans NCIM 3471 at 100 ug/disc by agar-well diffusion assay; conditions: for zone of inhibition at 100 µg/disc: read-out: DIZ; procedure, shortened: as §1
Staphylococcus aureus [7] = test: Antibacterial activity Staphylococcus aureus NCIM 2079 after 24 hrs by NCCLS method
Procedure, shortened: (§2)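 Broth microdilution MIC per NCCLS. Compounds dissolved in DMSO, serially diluted in growth medium, incubated at 37 °C. Read at 24 h for bacteria and 24–72 h for fungi. MIC90 taken as the first well with about 90% growth reduction relative to the drug-free well.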

Escherichia coli [8] = test: Antibacterial activity Escherichia coli NCIM 2109 after 24 hrs by NCCLS method; procedure, shortened: as §2
Bacillus subtilis [9] = test: Antibacterial activity Bacillus subtilis NCIM 2250 after 24 hrs by NCCLS method; procedure, shortened: as §2
Pseudomonas aeruginosa [10] = test: Antibacterial activity Pseudomonas aeruginosa NCIM 2036 after 24 hrs by NCCLS method; procedure, shortened: as §2
Aspergillus niger [11] = test: Antifungal activity Aspergillus niger NCIM 545 after 24 to 72 hrs by NCCLS method; procedure, shortened: as §2
Candida albicans [12] = test: Antifungal activity Candida albicans NCIM 3471 after 24 to 72 hrs by NCCLS method; procedure, shortened: as §2

| Molecule | zone of inhibition at 100 µg/disc (Escherichia coli [2]) [mm] | diameter of the inhibition zone (DIZ) (Bacillus subtilis [3]) | zone of inhibition at 100 µg/disc (Pseudomonas aeruginosa [4]) [mm] | diameter of the inhibition zone (DIZ) (Candida albicans [6]) | MIC (Escherichia coli [8]; NCIM 2109, 24 h) [µg/mL] | MIC (Bacillus subtilis [9]) | MIC (Pseudomonas aeruginosa [10]; NCIM 2036, 24 h) [µg/mL] | MIC (Aspergillus niger [11]) | MIC (Candida albicans [12]) | zone of inhibition at 100 µg/disc (Staphylococcus aureus [1]) [mm] | zone of inhibition at 100 µg/disc (Bacillus subtilis [3]) [mm] | zone of inhibition at 100 µg/disc (Aspergillus niger [5]) [mm] | zone of inhibition at 100 µg/disc (Candida albicans [6]) [mm] | MIC (Staphylococcus aureus [7]; NCIM 2079, 24 h) [µg/mL] | MIC (Bacillus subtilis [9]; NCIM 2250, 24 h) [µg/mL] | diameter of the inhibition zone (DIZ) (Escherichia coli [2]) | diameter of the inhibition zone (DIZ) (Pseudomonas aeruginosa [4]) | MIC (Escherichia coli [8]) | MIC (Pseudomonas aeruginosa [10]) | other results |
| --- | --- | --- | --- | --- | --- | --- | --- | --- | --- | --- | --- | --- | --- | --- | --- | --- | --- | --- | --- | --- |
| O=[N+]([O-])c1ccc(/C(Cn2cncn2)=N\Nc2nc(-c3ccc(Br)cc3)cs2)cc1 | 11 | inactive | 19.8 | inactive | > 64 | inactive | 64 (≈ 132 µM) | inactive | inactive |  |  |  |  |  |  |  |  |  |  | diameter of the inhibition zone (DIZ) (Staphylococcus aureus [1]): inactive; diameter of the inhibition zone (DIZ) (Aspergillus niger [5]): inactive; MIC (Staphylococcus aureus [7]): inactive |
| Fc1ccc(/C(Cn2cncn2)=N\Nc2nc(-c3ccc(F)cc3)cs2)cc1 | 21.5 |  | 24.1 |  | 32 (≈ 80.7 µM) |  | 32 (≈ 80.7 µM) | 16 µg/mL (≈ 40.4 µM) | 64 µg/mL (≈ 161 µM) | 16.1 | 24.4 | 20.4 | 16.3 | 64 (≈ 161 µM) | 32 (≈ 80.7 µM) |  |  |  |  |  |
| O=[N+]([O-])c1ccc(/C(Cn2cncn2)=N\Nc2nc(-c3ccc(Cl)cc3)cs2)cc1 |  |  |  | inactive |  |  |  | inactive | inactive | 14.2 | 15.8 |  |  | > 64 | 64 (≈ 145 µM) | inactive | inactive | inactive | inactive | diameter of the inhibition zone (DIZ) (Aspergillus niger [5]): inactive |
| FC(F)(F)c1cc(-c2csc(N/N=C(/Cn3cncn3)c3ccc(Cl)cc3)n2)cc(C(F)(F)F)c1 | 15.6 | inactive | 26.1 |  | > 64 | inactive | 32 (≈ 60.3 µM) | > 64 µg/mL | 32 µg/mL (≈ 60.3 µM) | 11.2 |  | 8.66 | 20.7 | > 64 |  |  |  |  |  |  |
| O=C(O)c1cn(C2CC2)c2cc(N3CCNCC3)c(F)cc2c1=O [CIPROFLOXACIN] | 26.2 |  | 30.9 |  |  |  | 16 (≈ 48.3 µM) |  |  | 28.4 | 26.7 |  |  |  | 16 (≈ 48.3 µM) |  |  |  |  |  |
| O=[N+]([O-])c1ccc(/C(Cn2cncn2)=N\Nc2nc(-c3cc(C(F)(F)F)cc(C(F)(F)F)c3)cs2)cc1 |  | inactive | 16.8 | inactive |  | inactive | 64 (≈ 118 µM) | inactive | inactive | 17.2 |  |  |  | 64 (≈ 118 µM) |  | inactive |  | inactive |  | diameter of the inhibition zone (DIZ) (Aspergillus niger [5]): inactive |
| Fc1ccc(-c2csc(N/N=C(/Cn3cncn3)c3ccc(Br)cc3)n2)cc1 |  |  |  |  |  |  |  | > 64 µg/mL | 64 µg/mL (≈ 140 µM) | 15.5 | 20.3 | 11.9 | 14.4 | 64 (≈ 140 µM) | 32 (≈ 70 µM) | inactive | inactive | inactive | inactive |  |
| Fc1ccc(-c2csc(N/N=C(/Cn3cncn3)c3cc(C(F)(F)F)cc(C(F)(F)F)c3)n2)cc1 |  |  | 22.9 |  |  |  | 16 (≈ 31.1 µM) | 32 µg/mL (≈ 62.2 µM) | > 64 µg/mL | 21.2 | 9.77 | 17.3 | 19.4 | 64 (≈ 124 µM) | > 64 | inactive |  | inactive |  |  |
| O=[N+]([O-])c1ccc(/C(Cn2cncn2)=N\Nc2nc(-c3ccc([N+](=O)[O-])cc3)cs2)cc1 | 10.8 | inactive | 20.8 | inactive | > 64 | inactive | 64 (≈ 142 µM) | inactive | inactive |  |  |  |  |  |  |  |  |  |  | diameter of the inhibition zone (DIZ) (Staphylococcus aureus [1]): inactive; diameter of the inhibition zone (DIZ) (Aspergillus niger [5]): inactive; MIC (Staphylococcus aureus [7]): inactive |
| Brc1ccc(/C(Cn2cncn2)=N\Nc2nc(-c3ccc(Br)cc3)cs2)cc1 | 10.9 | inactive |  |  | > 64 | inactive |  | > 64 µg/mL | > 64 µg/mL |  |  | 15.3 | 13.9 |  |  |  | inactive |  | inactive | diameter of the inhibition zone (DIZ) (Staphylococcus aureus [1]): inactive; MIC (Staphylococcus aureus [7]): inactive |
| Fc1ccc(-c2csc(N/N=C(/Cn3cncn3)c3ccc(Cl)cc3)n2)cc1 | 13.9 |  |  |  | > 64 |  |  | 32 µg/mL (≈ 77.5 µM) | 32 µg/mL (≈ 77.5 µM) | 25.7 | 16.8 | 18.8 | 19.1 | 32 (≈ 77.5 µM) | 64 (≈ 155 µM) |  | inactive |  | inactive |  |
| Fc1ccc(/C(Cn2cncn2)=N\Nc2nc(-c3ccc(Cl)cc3)cs2)cc1 | 15.9 |  |  |  | > 64 |  |  | 16 µg/mL (≈ 38.8 µM) | 32 µg/mL (≈ 77.5 µM) | 22.3 | 20.5 | 20.7 | 18.8 | 64 (≈ 155 µM) | 32 (≈ 77.5 µM) |  | inactive |  | inactive |  |
| Clc1ccc(/C(Cn2cncn2)=N\Nc2nc(-c3ccc(Br)cc3)cs2)cc1 |  | inactive | 23.9 | inactive |  | inactive | 32 (≈ 67.5 µM) | 64 µg/mL (≈ 135 µM) | inactive | 19.1 |  | 18.6 |  | 64 (≈ 135 µM) |  | inactive |  | inactive |  |  |
| Clc1ccc(-c2csc(N/N=C(/Cn3cncn3)c3ccc(Br)cc3)n2)cc1 |  |  | 21.7 |  |  |  | 32 (≈ 67.5 µM) | 32 µg/mL (≈ 67.5 µM) | 64 µg/mL (≈ 135 µM) | 13.1 | 17.3 | 16.7 | 16.2 | > 64 | 64 (≈ 135 µM) | inactive |  | inactive |  |  |
| Clc1ccc(/C(Cn2cncn2)=N\Nc2nc(-c3ccc(Cl)cc3)cs2)cc1 | 9.65 | inactive | 28.9 |  | > 64 | inactive | 16 (≈ 37.3 µM) | 32 µg/mL (≈ 74.5 µM) | 32 µg/mL (≈ 74.5 µM) | 18.8 |  | 19.5 | 20.4 | 64 (≈ 149 µM) |  |  |  |  |  |  |
| NYSTATIN |  |  |  |  |  |  |  | 16 µg/mL | 16 µg/mL |  |  |  |  |  |  |  |  |  |  | inhibition zone (IZ) (Aspergillus niger [5]): 21.6 mm; inhibition zone (IZ) (Candida albicans [6]): 23.3 mm |

Reference: ChEMBL document CHEMBL2040750, “Hybrids of ravuconazole: synthesis and biological evaluation” (2012)
